The values below come from article PMC7063993 (ACS chemical neuroscience, 2019).

pIC50: −log10 of the molar value.

Data set [1] has as its system MN9D cells. As to the kind of experiment: Cellular uptake into MN9D cells. It is filed as cell-based, mouse. To be noted: for Concentration dependence of MN9D cell uptake: up to 100 μM (0-100 μM for 45 min for [3], [4], [5]). In a few lines: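 MN9D cells seeded at 0.25 x 10⁶ cells/well and grown 2–3 days to 70–80% confluency. Test compound in warm KRB-HEPES (pH 7.4) at 37 °C: 50 μM for 0–60 min (time course) or varying concentrations for 45 min. Cells washed in ice-cold buffer and pellets extracted with 0.1 M HClO₄. C18 reversed-phase HPLC-UV quantified against standard curves. Normalized to Bradford protein, time-zero readings subtracted.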

A short description of data set [2]: Uptake into isolated intact MN9D cell mitochondria. Further details: species or system mouse. To be noted: 50 μM, 45 min.
Data set [3] in a line: Relative lipophilicity estimated by reverse phase HPLC retention times. The data set is classed as physicochemical.
Data set [4] concerns MN9D cells. Nature of the data set: Intracellular ROS levels by DCFH-DA in MN9D cells. It is filed as cell-based, mouse.
Data set [5] deals with MN9D cell mitochondrial membrane potential. As to the kind of experiment: Mitochondrial membrane potential. The data set is classed as cell-based, mouse. To be noted: 500 μM, 1 h of incubation, TMRM. The gist of the method: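 MN9D cells on glass-bottomed plates loaded with 50 nM TMRM in KRB-HEPES for 45 min in the dark. Fluorescence (Ex/Em 543/573 nm) recorded from 15–20 ROIs every 5 s for 3 min as baseline. Test compound then added and recording continued every 15 s for 1 h. Background subtracted and ROI averages taken as membrane potential.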

In data set [6] the test system is HepG2 cells. Nature of the data set: Intracellular ROS levels by DCFH-DA in HepG2 cells. The data set is classed as cell-based, Human. To be noted: 1 h. The gist of the method: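 Cells in 12-well plates loaded with 10 μM DCFH-DA in KRB-HEPES for 1 h, then washed with ice-cold buffer. Exposed to test compound in the same buffer for 1 h at 37 °C. Harvested and lysed in 0.1 M Tris (pH 7.5) with 1% Triton X-100, then cleared by centrifugation. DCF fluorescence read at Ex/Em 488/524 nm and normalized to protein content.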

A further data set concerns dopaminergic MN9D cells. As to the kind of experiment: MTT cell viability assay, MN9D cell toxicity. It is filed as cell-based, mouse. To be noted: Asc pre-treatment 30 min, 8 μM [3] or 40 μM [1], 18 h. The gist of the method:
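MN9D cells in 96-well plates pretreated with ascorbate (0–500 μM) for 30 min at 37 °C. Then exposed to a fixed concentration of test compound with the same ascorbate level for 18 h at 37 °C. Read by MTT (A570 − A650) as % of controls. Parallel toxin-free wells at each ascorbate level subtracted to correct for MTT reduction by ascorbate.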
On the technique in general: Tetrazolium assays rely on reduction of a dye to a coloured formazan, in cell work by metabolically active cells.

Data set [7] has as its system rat brain mitochondrial complex I. As to the kind of experiment: Mitochondrial complex I. The data set is classed as biochemical.
The test system of data set [8] is HepG2 cells. Nature of the data set: MTT cell viability assay, HepG2 cell toxicity. The data set is classed as cell-based, Human. To be noted: same conditions/concentrations as MN9D experiments. The gist of the method: (§1)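 Cells grown in 96-well plates to ~70–80% confluence. Medium replaced with DMEM containing test compound at varying concentrations, 18 h (12 h in one series) at 37 °C. MTT added for 2 h at 37 °C. Formazan dissolved in 50% DMF/20% SDS for 12 h at 37 °C and read as A570 minus A650. Viability expressed as % of untreated controls.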

Data set [9] concerns dopaminergic SH-SH5Y cells. Nature of the data set: MTT cell viability assay, SH-SY5Y cell toxicity. The data set is classed as cell-based. To be noted: read-out: IC50 (SH-SH5Y cell toxicity). In a few lines: as §1
Data set [10] deals with MN9D cells. Nature of the data set: Chromatin condensation test for apoptosis. To be noted: 200 μM [1], 12 h, 300 nM DAPI. It is filed as cell-based, mouse. In a few lines: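 MN9D cells on glass-bottomed plates exposed to test compound for 12 h. Nuclear DAPI fluorescence (Ex/Em 358/461 nm) from chromatin condensation observed by fluorescence microscopy. Controls handled the same way without toxin.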

On to “4-(4′-methoxyphenyl-1-[2-(4-chlorophenyl)-propyl] pyridinium bromide [[3]]”, for which the “Concentration dependence of MN9D cell uptake” value (from here on “Concentration dependence”) with MN9D cells [1] is “concentration dependent and non-saturable”. In data set [2], the “Uptake into isolated intact MN9D mitochondria” value is “accumulate efficiently in intact mitochondria with comparable efficiency”. The “RT (relative lipophilicity, reverse phase HPLC retention time)” value in data set [3] is recorded as 8.39 min. The “Increase of intracellular ROS level from the baseline levels” value in the data set on MN9D cells [4] (MN9D cells, 100 μM, 1 h, DCFH-DA) is 2.5–3.0 fold. In data set [5], the “Depolarization of MN9D cell mitochondrial membrane potential” value is reported as “drastically”. Besides, the “Effect on intracellular ROS levels in HepG2 cells” value with HepG2 cells [6] was “did not increase”.

With “4-(4′-methoxyphenyl-1-[2-(4-fluorophenyl)-propyl]pyridinium bromide [[5]]”, the “Concentration dependence” value in the data set on MN9D cells [1] is “concentration dependent and non-saturable”. Moreover, in [2], the “Uptake into isolated intact MN9D mitochondria” value is on record as “accumulate efficiently in intact mitochondria with comparable efficiency”. Besides, the “RT (relative lipophilicity, reverse phase HPLC retention time)” value in data set [3] is given as 6.97 min. Moreover, the “Effect on intracellular ROS levels in MN9D cells” value in the data set on MN9D cells [4] (MN9D cells, up to 100 μM, 1 h, DCFH-DA) was “did not significantly increase”. The “Depolarization of MN9D cell mitochondrial membrane potential” value in data set [5] was “very weakly”. Besides, the “Effect on intracellular ROS levels in HepG2 cells” value in the data set with HepG2 cells [6] is “did not increase”.

Regarding `O=C1O[C@H]([C@@H](O)CO)C(O)=C1O` [Asc, ascorbate, reference compound], the “Effect on [1] and [3]-mediated MN9D cell death” value with dopaminergic MN9D cells is “protects”. Also, the “Effect on [1]-mediated ROS production in MN9D cells” value in the data set with MN9D cells [4] (Asc 0-2 mM pre-incubation 1 h, then 200 μM [1] for 5 h) is “effectively reduces”.

As for `C[n+]1ccc(-c2ccccc2)cc1` [MPP^+, 1-methyl-4-phenylpyridinium], the “Relative percent inhibition of complex I” value in [7] (100 μM, rat brain mitochondrial membranes) was found to be 12.5%.

In the case of `CC(=C[n+]1ccc(-c2ccccc2)cc1)c1ccccc1` [[1], N-(2-phenyl-1-propene)-4-phenyl-pyridinium], the “Toxicity to HepG2 cells” value in the data set with HepG2 cells [8] was “not significantly toxic”. The “Time course of MN9D cell uptake” value in the data set with MN9D cells [1] (50 μM, up to 1 h, 37°C) is given as “linear”. The “Concentration dependence” value with MN9D cells [1] is “non-saturable”. The “RT (relative lipophilicity, reverse phase HPLC retention time)” value in data set [3] is given as 6.33 min. Besides, the negative logarithm of the IC50 (pIC50) – broadly, the negative decadic logarithm of the IC50, by convention in mol/L – in data set [9] is roughly 4.30. The “Chromatin condensation (nuclear DAPI fluorescence) in MN9D cell death” value with MN9D cells [10] is “associated with chromatin condensation”.

On to `C=C(C)[C@H]1Cc2c(ccc3c2O[C@@H]2COc4cc(OC)c(OC)cc4[C@@H]2C3=O)O1` [rotenone], for which, in [7] (10 μM, positive control, compared to control), the “Inhibition of ubiquinone dependent NADH oxidation activity of complex I” value was “more than 85%”.
